Results as given in ChEMBL document CHEMBL1926551, “Design, synthesis and in vitro evaluation of novel chroman-4-one, chroman, and 2H-chromene derivatives as human rhinovirus capsid-binding inhibitors” (Bioorg Med Chem, 2011).
pIC50: −log10 of the molar value. Activity calls are given as the source filed them. No cut-off for these calls is given here.

Key:
rhinovirus B14 [1] = test: Antiviral activity against Human rhinovirus 14 infected in human HeLa cells assessed as inhibition of virus induced-plaque formation after 3 days by neutral red-based plaque reduction assay; type: functional, organism-based; conditions: Rhinovirus B, 72 h
Summary of the method: (§1)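 HeLa (Ohio) monolayers infected with virus giving about 100 plaques/well and adsorbed 1 h at 33 °C. The inoculum was removed and cells were overlaid with plaque medium ± fourfold compound dilutions, starting from the maximum non-cytotoxic concentration (MNTC). After 3 days at 33 °C, cells were stained with neutral red (0.2 mg/mL in PBS, pH 7.4) and plaques counted, triplicate wells. IC50 came from % plaque reduction vs log dose; where 50% was not reached, % inhibition at the MNTC was reported.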

[2] = Therapeutic index, ratio of TC50 for human HeLa cells to IC50 for Human rhinovirus 14 infected in human HeLa cells; type: cell-based; conditions: read-out: TI
Summary of the method: (§2)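 Therapeutic index calculated as HeLa TC50 (XTT, 3 days) divided by the plaque-reduction IC50 for the respective serotype.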

[3] = Therapeutic index, ratio of TC50 for human HeLa cells to IC50 for Human rhinovirus 1B infected in human HeLa cells; type: cell-based; conditions: read-out: TI; summary of the method: as §2
rhinovirus A1B [4] = test: Antiviral activity against Human rhinovirus 1B infected in human HeLa cells assessed as inhibition of virus induced-plaque formation after 3 days by neutral red-based plaque reduction assay; type: functional, organism-based; conditions: Rhinovirus A, 72 h
Summary of the method: (§3)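 HeLa (Ohio) monolayers infected with virus giving about 100 plaques/well and adsorbed 1 h at 33 °C. The inoculum was removed and cells were overlaid with plaque medium ± fourfold compound dilutions, starting from the maximum non-cytotoxic concentration (MNTC). After 3 days at 33 °C, cells were stained with neutral red (0.2 mg/mL in PBS, pH 7.4) and plaques counted, triplicate wells.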

[5] = Cytotoxicity against human HeLa cells after 3 days by microscopic analysis; type: cell-based; conditions: read-out: MNCC
Summary of the method: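 HeLa cells exposed to twofold compound dilutions for 3 days at 37 °C and morphology scored microscopically on day 3. The MNTC is the highest concentration leaving morphology and viability unchanged in 100% of cells.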

[6] = Cytotoxicity against human HeLa cells after 3 days by XTT based ELISA reader; type: cell-based; conditions: read-out: TC50
Summary of the method: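 HeLa cells seeded at 2 × 10^3 cells/well in growth medium (MEM, 8% FCS) with twofold compound dilutions from the maximum soluble concentration, triplicate wells. Matched ethanol controls were run. Plates were held 3 days at 37 °C, 5% CO2, then XTT was added (final 0.15 mg/mL) for 4 h.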

rhinovirus B14 [7] = test: Antiviral activity against Human rhinovirus 14 infected in human HeLa cells assessed as inhibition of virus induced-plaque formation at 12.5 uM after 3 days by neutral red-based plaque reduction assay; type: functional; conditions: Rhinovirus B, 72 h; summary of the method: as §1
rhinovirus B14 [8] = test: Antiviral activity against Human rhinovirus 14 infected in human HeLa cells assessed as inhibition of virus induced-plaque formation at 25 uM after 3 days by neutral red-based plaque reduction assay; type: functional; conditions: Rhinovirus B, 72 h; summary of the method: as §3
[9] = Ratio of IC50 for Human rhinovirus 1B to IC50 for Human rhinovirus 14; type: functional
rhinovirus A1B [10] = test: Antiviral activity against Human rhinovirus 1B infected in human HeLa cells assessed as reduction of viral yield at 42 uM treated 45 mins after viral adsorption measured after 10 hrs by neutral red-based plaque reduction assay; type: functional; conditions: Rhinovirus A
rhinovirus A1B [11] = test: Antiviral activity against Human rhinovirus 1B infected in human HeLa cells assessed as reduction of viral yield at 42 uM treated 15 mins after viral adsorption measured after 10 hrs by neutral red-based plaque reduction assay; type: functional; conditions: Rhinovirus A
rhinovirus A1B [12] = test: Antiviral activity against Human rhinovirus 1B infected in human HeLa cells assessed as reduction of viral yield at 42 uM treated 30 mins after viral adsorption measured after 10 hrs by neutral red-based plaque reduction assay; type: functional; conditions: Rhinovirus A
rhinovirus A1B [13] = test: Antiviral activity against Human rhinovirus 1B infected in human HeLa cells assessed as reduction of viral yield at 42 uM treated during viral adsorption measured after 10 hrs by neutral red-based plaque reduction assay; type: functional; conditions: Rhinovirus A
Summary of the method: (§4)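 One-step growth: confluent HeLa monolayers infected with HRV 1B at MOI 5. Virus bound 1 h at 4 °C, then washed thrice with cold PBS; cultures were incubated at 33 °C to 10 h p.i. 42 µM compound was present either during binding only or throughout binding plus replication. Cultures were freeze-thawed three times, clarified, and yield titrated by plaque assay on HeLa.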

rhinovirus A1B [14] = test: Antiviral activity against Human rhinovirus 1B infected in human HeLa cells assessed as reduction of viral yield at 42 uM treated at the end of viral adsorption followed by washout after 6 hrs measured after 10 hrs by neutral red-based plaque reduction assay; type: functional; conditions: Rhinovirus A
rhinovirus A1B [15] = test: Antiviral activity against Human rhinovirus 1B infected in human HeLa cells assessed as reduction of viral yield at 42 uM treated at the end of viral adsorption measured after 10 hrs by neutral red-based plaque reduction assay; type: functional, organism-based; conditions: TDE = time-dependent effect
rhinovirus A1B [16] = test: Antiviral activity against Human rhinovirus 1B infected in human HeLa cells assessed as reduction of viral yield at 42 uM treated together with viral inoculum after 10 hrs by neutral red-based plaque reduction assay; type: functional; conditions: Rhinovirus A; summary of the method: as §4
rhinovirus A1B [17] = test: Antiviral activity against Human rhinovirus 1B infected in human HeLa cells assessed as reduction of viral yield at 42 uM treated 6 hrs after viral adsorption measured after 10 hrs by neutral red-based plaque reduction assay; type: functional; conditions: Rhinovirus A
rhinovirus A1B [18] = test: Antiviral activity against Human rhinovirus 1B infected in human HeLa cells assessed as reduction of viral yield at 42 uM treated 4 hrs after viral adsorption measured after 10 hrs by neutral red-based plaque reduction assay; type: functional; conditions: Rhinovirus A
rhinovirus A1B [19] = test: Antiviral activity against Human rhinovirus 1B in human HeLa cell monolayers assessed as reduction of viral infectivity at 42 uM at pH 5 pre-treated for 1 hr before mild acid treatment measured after 30 mins by plaque assay (reference value: 3.8 log PFU/mL); type: functional
rhinovirus A1B [20] = test: Antiviral activity against Human rhinovirus 1B assessed as reduction in infectivity titers at 42 uM after 1 hr using HeLa cell monolayers by plaque assay (reference value: 5.33 * 10^6 PFU/mL); type: functional
Summary of the method: (§5)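 HRV 1B suspension at high titre incubated ± 42 µM compound for 1 h at 33 °C. It was then serially diluted 10-fold to reach non-inhibitory free compound levels, and infectivity was titrated by plaque assay on HeLa monolayers.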

rhinovirus A1B [21] = test: Antiviral activity against Human rhinovirus 1B infected in human HeLa cells assessed as reduction of viral yield at 42 uM at 4 degC treated immediately after viral adsorption after 1 hr by neutral red-based plaque reduction assay; type: functional, organism-based
rhinovirus A1B [22] = test: Antiviral activity against Human rhinovirus 1B in human HeLa cell monolayers assessed as reduction of viral infectivity at 42 uM at 56 degC pre-treated for 1 hr before thermal treatment measured after 20 mins by plaque assay (reference value: 2.9 log PFU/mL); type: functional
rhinovirus A1B [23] = test: Antiviral activity against Human rhinovirus 1B infected in human HeLa cells assessed as reduction of viral yield at 42 uM treated at the end of viral adsorption followed by washout after 30 mins to 1 hr measured after 10 hrs by neutral red-based plaque reduction assay; type: functional; conditions: Rhinovirus A
rhinovirus A1B [24] = test: Antiviral activity against Human rhinovirus 1B infected in human HeLa cells assessed as reduction of viral yield at 42 uM treated before viral adsorption measured after 10 hrs by neutral red-based plaque reduction assay; type: functional; conditions: Rhinovirus A
rhinovirus A1B [25] = test: Antiviral activity against Human rhinovirus 1B infected in human HeLa cells assessed as reduction of viral yield at 42 uM treated 2 hrs after viral adsorption measured after 10 hrs by neutral red-based plaque reduction assay; type: functional; conditions: Rhinovirus A
rhinovirus A1B [26] = test: Antiviral activity against Human rhinovirus 1B infected in human HeLa cells measured after dilution; type: functional, organism-based; summary of the method: as §5
rhinovirus A1B [27] = test: Antiviral activity against Human rhinovirus 1B infected in human HeLa cells assessed as reduction of viral yield at 42 uM treated 60 mins after viral adsorption measured after 10 hrs by neutral red-based plaque reduction assay; type: functional; conditions: Rhinovirus A

Row | Structure (SMILES) | pIC50 (rhinovirus B14 [1]) | selectivity ratio [2] | selectivity ratio [3] | pIC50 (rhinovirus A1B [4]) | MNTC at 72 h [5] [µM] | CC50 at 72 h [6] [µM] | further results
1 | O=C1/C(=C/C#Cc2ccccc2)COc2ccc(Cl)cc21 | 4.52 | 2.47 | 9.51 | 5.10 | 50 | 75 | 
2 | O=C1/C(=C/C=C/c2ccccc2)COc2ccc(F)cc21 | 4.77 | 2.94 | 10 | 5.30 | 25 | 50 | 
3 | O=C1/C(=C/C=C/c2ccccc2)COc2ccccc21 |  |  | 29.4 | 6.07 | 12.5 | 25 | inhibition at 12.5 µM (rhinovirus B14 [7]): 7.2%
4 | Clc1ccc(C/C=C/C2=Cc3cc(Cl)ccc3OC2)cc1 |  |  | 10.3 | 5.01 | 25 | 100 | inhibition at 25 µM (rhinovirus B14 [8]): 27%
5 | Clc1ccc2c(c1)C/C(=C/C=C/c1ccccc1)CO2 |  |  | 17.9 | 5.55 | 25 | 50 | inhibition at 25 µM (rhinovirus B14 [8]): 30.3%
6 | Clc1ccc(C/C=C/C2=Cc3ccccc3OC2)cc1 | 4.35 | 2.22 | 27.7 | 5.44 | 50 | 100 | 
7 | C(/C=C/c1ccccc1)=C1/COc2ccccc2C1 | 4.32 | 2.1 | 101 | 6.00 | 50 | 100 | 
8 | O=C1/C(=C/C=C/c2ccc(Cl)cc2)COc2ccccc21 |  |  | 19.7 | 5.60 | 25 | 50 | inhibition at 25 µM (rhinovirus B14 [8]): 17.1%
9 | O=C1/C(=C/C=C/c2ccc(Cl)cc2)COc2ccc(Cl)cc21 | 5.85 | 17.6 | 7.46 | 5.47 | 12.5 | 25 | Ratio IC50 [9]: 2
10 | Fc1ccc2c(c1)C/C(=C/C=C/c1ccccc1)CO2 | 4.44 | 2.05 | 13.5 | 5.25 | 50 | 75 | 
11 | Clc1ccc(/C=C/C=C2\COc3ccccc3C2)cc1 | 5.22 | 8.31 | 36 | 5.86 | 25 | 50 | 
12 | O=C1/C(=C/C#Cc2ccccc2)COc2ccccc21 | 4.70 | 2.5 | 5.38 | 5.03 | 25 | 50 | 
13 | C1=C(/C=C/Cc2ccccc2)COc2ccccc21 | 4.96 | 6.76 | 5.52 | 4.87 | 50 | 75 | 
14 | Clc1ccc(/C=C/C=C2\COc3ccc(Cl)cc3C2)cc1 | 5.08 | 3.02 | 2.18 | 4.94 | 12.5 | 25 | 
15 | Clc1ccc2c(c1)C=C(/C=C/Cc1ccccc1)CO2 |  |  | 59.5 | 6.38 | 12.5 | 25 | inhibition at 42 µM (rhinovirus A1B [10]): > 80%; inhibition at 42 µM (rhinovirus A1B [11]): > 80%; inhibition at 42 µM (rhinovirus A1B [12]): > 80%; inhibition at 42 µM (rhinovirus A1B [13]): 16%; inhibition at 42 µM (rhinovirus A1B [14]): 93%; inhibition (rhinovirus A1B [15]): tde; inhibition at 42 µM (rhinovirus A1B [16]): 88.5%; inhibition at 42 µM (rhinovirus A1B [17]): 1%; inhibition at 42 µM (rhinovirus A1B [18]): 12%; log10PFU/ml (rhinovirus A1B [19]): 2.8; PFU/ml (rhinovirus A1B [20]): 5110000; inhibition (rhinovirus A1B [21]): Active; log10PFU/ml (rhinovirus A1B [22]): 1.8; inhibition at 42 µM (rhinovirus A1B [23]): 35%; inhibition at 12.5 µM (rhinovirus B14 [7]): 23%; inhibition at 42 µM (rhinovirus A1B [24]): 6%; inhibition at 42 µM (rhinovirus A1B [25]): 31%; Activity (rhinovirus A1B [26]): inactive; inhibition at 42 µM (rhinovirus A1B [27]): > 80%
16 | O=C1/C(=C/C=C/c2ccccc2)COc2ccc(Cl)cc21 |  |  | 50.5 | 6.00 | 25 | 50 | inhibition at 25 µM (rhinovirus B14 [8]): 48.6%
